# Assay outcomes (PubChem BioAssay)
# In the library only some 5.4% were active in any assay of this set; here they are far more common.
# PostGolgi yeast: growth inhibition of a yeast mutant, post-Golgi transport screen. inhibition, % at 10 µM. AID 739. post-Golgi transport phenotypic cell assay. 98,000 compounds, 0.9% hits;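 further: yeast cells grown in 1536-well plates; yeast grown about 18 h at 30C before absorbance read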
# PLAP act: human PLAP activation; purified PLAP enzyme, luminescent substrate read-out; stronger effect = higher value; activation fold at 20 µM; P05187; 96,000 compounds, 1.2% hits; AID 696; in the data active means activation fold above about 2
# tolC growth inh: E. coli tolC mutant growth inhibition; 65,000 compounds, 2.2% hits; AID 573; growth inhibition, % at 10 µM (by protocol); E. coli BW25113 tolC mutant growth, OD615;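 active means growth inhibition at or above a cutoff equal to the mean over every tested compound plus 3 SD, cut at about 60% in these data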;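 further: growth measured after 20 h incubation at 37 °C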
#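 Test system – E. coli BW25113 ΔtolC::kan, tolC deletion mutant strain · Detection – OD at 615 nm · Buffer or medium – LB with kanamycin 50 µg/mL · Times – 20 h compound exposure of bacteria at 37 °C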
# E coli WT exp: blocks growth of wild type E. coli BW25113 | AID 710 | 98,000 compounds, 0.15% hits | OD600 absorbance | growth inhibition, % at 100 µM;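 active means growth inhibition above about 50% at one test dose, limit read from the data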;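 further: growth measured after 20 h incubation at 37 °C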
# HePTP inh: blocks human HePTP tyrosine phosphatase | 110,000 compounds, 0.64% hits | recombinant HePTP phosphatase activity, OD absorbance | inhibition, % at 20 µM | P35236; in the data active means inhibition above about 50%;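 further: plate controls were vehicle for no effect and reference inhibitor for full effect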
# Target sequence (P35236 whole entry, looked up): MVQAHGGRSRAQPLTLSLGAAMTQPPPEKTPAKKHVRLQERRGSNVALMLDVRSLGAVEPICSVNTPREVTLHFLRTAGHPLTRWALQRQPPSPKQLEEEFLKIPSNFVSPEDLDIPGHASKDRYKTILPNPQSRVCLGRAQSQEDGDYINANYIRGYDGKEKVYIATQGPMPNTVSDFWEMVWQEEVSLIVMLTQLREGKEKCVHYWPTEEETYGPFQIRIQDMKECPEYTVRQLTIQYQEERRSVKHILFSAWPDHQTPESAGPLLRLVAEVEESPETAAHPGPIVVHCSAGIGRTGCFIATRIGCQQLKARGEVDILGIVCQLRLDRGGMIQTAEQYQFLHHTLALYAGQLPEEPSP
# PostGolgi ctrl: yeast control strain growth, post-Golgi counter-screen; 98,000 compounds, 5% hits; inhibition, % at 10 µM; efflux-deficient yeast background strain, growth absorbance A615, 16 h; AID 738
# Starred values were filed as active, the others as inactive; x = no result shown. Unless noted, no stated cut-off is given here; in the data, active means inhibition above about 30%; inactive means the rest.
SMILES,PostGolgi yeast,PLAP act,tolC growth inh,E coli WT exp,HePTP inh,PostGolgi ctrl
O=C(Cn1ncc2c3ccccc3n(Cc3ccccc3F)c2c1=O)N1CCC2(CC1)OCCO2,55*,1,14,-6,-5,10
Nc1c(C(=O)OCc2ccccc2)c2nc3ccccc3nc2n1Cc1cccs1,7,1,x,-2,x,27
COCCCn1c(N)c(C(=O)OC(C)COC)c2nc3ccccc3nc21 (stereo not drawn),17,1.7,-7,-1,7,2
CCCCn1c(O)c(C(C)=NCc2ccc(F)cc2)c(=O)[nH]c1=O,1,0.8,1,-2,-3,11
CCOc1cc(C)cc2oc(=O)c3c(c12)CCC3,x,x,x,x,104*,x
CCC(C)OC(=O)c1c(N)n(Cc2cccs2)c2nc3ccccc3nc12 (stereo not drawn),16,1,x,-16,x,50*
O=[N+]([O-])c1ccc(NCCNCCO)c2ncccc12,x,x,x,x,-6,x
CCCCn1c(O)c(C(CC)=NCc2ccc(F)cc2)c(=O)[nH]c1=O,23,0.9,x,4,x,31*
CCCC(C)C1C(C#N)=C(N)Oc2c1c(=O)oc1ccccc21 (stereo not drawn),6,0.9,14,-7,5,36*
CCCCCCN=C(C)c1c(O)n(CCCC)c(=O)[nH]c1=O,9,1,8,-1,-1,38*
CCC(=NCCO)c1c(O)n(C2CCCCC2)c(=O)[nH]c1=O,0,1,-14,-2,8,5
C=CCNC(=O)c1c(N)n(Cc2ccco2)c2nc3ccccc3nc12,3,1.1,x,-15,x,13
C=CCn1c(O)c(C(CC)=NCCc2ccccc2)c(=O)[nH]c1=O,4,0.8,x,7,x,2
O=C(C1CCC(=O)N1C1CCCCC1)N1CCC2(CC1)OCCO2 (stereo not drawn),11,1.1,-10,-1,2,-2
C=CCc1cc(/C=C2/C(=O)NC(=O)N(c3ccc(C(C)C)cc3)C2=O)cc(OC)c1O,x,x,x,x,3,x
CCN(CCNc1ccc([N+](=O)[O-])c2cccnc12)S(=O)(=O)c1ccc(Cl)cc1,16,0.9,x,-20,x,35*
CCC(C)NC(=O)c1c(N)n(CCCOC)c2nc3ccccc3nc12 (stereo not drawn),0,2*,29,-2,5,28
CC(C)CCNC(=O)c1c(N)n(CC2CCCO2)c2nc3ccccc3nc12 (stereo not drawn),-2,2.1*,x,-10,8,57*
CN1C(=O)NC(=O)/C(=C/c2ccc(I)o2)C1=O,x,x,x,x,-4,x
CCCCn1c(O)c(C(CC)=NCCc2ccccc2)c(=O)[nH]c1=O,24,1.1,99*,-8,3,55*
CCC(C)NC(=O)c1c(N)n(Cc2ccc3c(c2)OCO3)c2nc3ccccc3nc12 (stereo not drawn),10,1.7,-1,-8,-10,10
Cc1sc2ncn(CC(=O)NCCCC(=O)N3CCC4(CC3)OCCO4)c(=O)c2c1C,-13,1,x,0,x,36*
CCOC(=O)c1c(N)n(CCN2CCCCC2)c2nc3ccccc3nc12,-2,1.7,9,5,6,0
CN1CCN(Cc2nc3ccccc3n2C)CC1,2,1,-22,2,3,11
CC(=O)Nc1ccc(OC(=O)N(C)C)cc1,6,0.9,-17,-6,3,2
SMILES,PostGolgi yeast,PLAP act,tolC growth inh,E coli WT exp,HePTP inh,PostGolgi ctrl
COCCNC(=O)c1c(N)n(Cc2ccco2)c2nc3ccccc3nc12,-1,1.4,x,-25,x,51*
CN1C(=O)NC(=O)/C(=C\c2ccc([N+](=O)[O-])o2)C1=O,x,x,x,x,97*,x
CC1CCCC(NC(=O)COC(=O)Cc2ccccc2)C1C (stereo not drawn),-5,1,x,2,x,18
CCC(C)NC(=O)c1c(N)n(CC2CCCO2)c2nc3ccccc3nc12 (stereo not drawn),0,2*,4,-16,4,56*
Cn1c2ccccc2c2c(C(=O)N3CCC4(CC3)OCCO4)cn(C3CCCC3)c(=O)c21,33*,1.4,-12,11,6,4
CCC(=NCc1ccc2c(c1)OCO2)c1c(O)n(C2CCCCC2)c(=O)[nH]c1=O,22,1.3,75*,-6,11,67*
O=C1NC(=S)N(c2cccc(Br)c2)C(=O)/C1=C/c1ccco1,x,x,x,x,102*,x
CCOC(=O)C1=C(C)N(C)C2(C)CC1c1ccccc1O2 (stereo not drawn),-8,1.2,-7,2,-5,3
C[N+]1(C)[C@@H]2CC[C@H]1CC(OC(=O)C(CO)c1ccccc1)C2 (stereo partly drawn),x,x,4,x,2,x
CN1CCC(N(C)c2nc(-c3ccc([N+](=O)[O-])cc3)nc3ccccc23)CC1,-8,1.4,x,6,x,-3
CC(C)COc1ccc(C2(C#N)CC[N+](C)(C)CC2)cc1,-4,0.7,x,5,x,-1
CCOc1ccc(N2C(=O)/C(=C/c3ccco3)C(=O)NC2=S)cc1,x,x,x,x,102*,x
CC(=NCc1ccco1)c1c(O)n(-c2ccccc2)c(=O)[nH]c1=O,1,1.1,x,8,x,20
CC12CN3CC(C)(CN(C1)C3c1cccnc1)C2=O (stereo not drawn),16,0.9,-9,0,6,6
Cc1ccc(-n2nc(C)c(C3C(C#N)=C(N)Oc4c3c(=O)oc3ccccc43)c2Cl)cc1 (stereo not drawn),8,1.3,x,-8,x,39*
C[C@]12CCC(=O)C=C1CCC1C2CC[C@@]2(C)C1CC[C@@]2(O)CC#N (stereo partly drawn),x,0.9,1,x,-5,x
Cc1cc(OCc2ccc([N+](=O)[O-])cc2)c2c3c(c(=O)oc2c1)CCCC3,1,0.9,x,-2,6,0
CCOc1ccc(N2C(=O)NC(=O)/C(=C\c3ccc(C)o3)C2=O)cc1,x,x,x,x,-4,x
CC(C)(C)OC(=O)c1c(N)n(Cc2ccco2)c2nc3ccccc3nc12,2,2.1*,10,1,x,22
COc1ccc(CN2CCN(Cc3ccc(SC)cc3)CC2)cc1,x,x,x,x,72*,x
COc1ccc(-n2c(O)c(C(C)=NCc3ccco3)c(=O)[nH]c2=O)cc1,-4,0.9,-10,-1,0,38*
CC(C)Oc1ccc(C2C(C#N)=C(N)Oc3c2c(=O)oc2ccccc32)cc1 (stereo not drawn),-3,1.1,x,9,x,-5
CC1(C)CC(=O)C2=C(C1)NC(=O)C21C(C(=O)OC(C)(C)C)=C(N)Oc2ccc(Br)cc21 (stereo not drawn),-4,1.4,x,-12,x,10
Clc1cccc(C2NCCc3[nH]cnc32)c1 (stereo not drawn),-28,0.8,x,-3,x,40*
C=CCn1c(O)c(C(CC)=Nc2cc(OC)ccc2OC)c(=O)[nH]c1=O,-1,1.2,-1,-11,1,6
CN(CC1COc2ccccc2O1)c1nc(-c2cccnc2)nc2ccccc12 (stereo not drawn),6,x,24,4,3,70*
